# Data reported in ChEMBL document CHEMBL4411269, “Required Immunoproteasome Subunit Inhibition Profile for Anti-Inflammatory Efficacy and Clinical Candidate KZR-616 ((2 S,3 R)- N-(( S)-3-(Cyclopent-1-en-1-yl)-1-(( R)-2-methyloxiran-2-yl)-1-oxopropan-2-yl)-3-hydroxy-3-(4-methoxyphenyl)-2-(( S)-2-(2-morpholinoacetamido)propanamido)propenamide)” (J Med Chem, 2018).
# Calls of active or inactive are those of the source. The rule behind the calls is not given here.
# Key:
# [1] = molecular target: T1, Proteasome subunit beta type-9 (Mus musculus, UniProt P28076); assay: Inhibition of LMP2 in mouse A20 cells by ELISA; type: cell-based
# T1 sequence (P28076 whole entry): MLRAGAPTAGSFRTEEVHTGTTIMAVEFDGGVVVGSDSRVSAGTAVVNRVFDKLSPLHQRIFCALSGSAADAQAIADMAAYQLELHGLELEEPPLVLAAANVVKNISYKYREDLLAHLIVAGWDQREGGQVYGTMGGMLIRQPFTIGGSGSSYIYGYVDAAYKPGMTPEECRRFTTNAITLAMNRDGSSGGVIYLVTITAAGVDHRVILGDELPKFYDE
# Summary of the method: (§1)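 Mouse A20 B-cell lymphoma cell lysate (1 mg/mL, hypotonic 20 mM Tris pH 8, 5 mM EDTA) treated with serially diluted compound for 1 h at 25 °C. Then 5 μM biotinylated active-site probe for 2 h at 25 °C, guanidine denaturation and streptavidin bead capture. Subunit-specific antibody and HRP chemiluminescence, signal normalized to protein, IC50 from percent activity versus DMSO controls.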
# [2] = molecular target: T2, Proteasome Macropain subunit MB1 (Homo sapiens, UniProt P28074); assay: Inhibition of 20S proteosome beta 5 in human MOLT4 cells by ELISA; type: cell-based
# T2 sequence (P28074 whole entry): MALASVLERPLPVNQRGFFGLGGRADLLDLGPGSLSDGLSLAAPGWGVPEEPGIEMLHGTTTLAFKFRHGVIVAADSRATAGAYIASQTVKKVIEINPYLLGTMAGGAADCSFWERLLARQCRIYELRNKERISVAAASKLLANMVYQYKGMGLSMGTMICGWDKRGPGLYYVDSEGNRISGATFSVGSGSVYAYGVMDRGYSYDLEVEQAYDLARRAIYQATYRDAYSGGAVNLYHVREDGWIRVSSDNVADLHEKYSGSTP
# [3] = molecular target: T3, Proteasome subunit beta type-10 (Homo sapiens, UniProt P40306); assay: Inhibition of MECL1 in human MOLT4 cells by ELISA; type: cell-based
# T3 sequence (P40306 whole entry): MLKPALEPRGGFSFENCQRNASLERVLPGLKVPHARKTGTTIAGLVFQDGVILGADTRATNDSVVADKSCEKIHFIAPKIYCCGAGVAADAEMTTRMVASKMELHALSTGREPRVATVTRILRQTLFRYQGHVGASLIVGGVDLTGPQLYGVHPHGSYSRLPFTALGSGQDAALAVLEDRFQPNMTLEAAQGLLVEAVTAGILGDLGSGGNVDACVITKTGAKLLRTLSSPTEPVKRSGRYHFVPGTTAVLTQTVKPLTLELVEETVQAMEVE
# [4] = molecular target: T4, Proteasome subunit beta type-8 (Mus musculus, UniProt P28063); assay: Inhibition of LMP7 in mouse A20 cells by ELISA; type: cell-based; summary of the method: as §1
# T4 sequence (P28063 whole entry): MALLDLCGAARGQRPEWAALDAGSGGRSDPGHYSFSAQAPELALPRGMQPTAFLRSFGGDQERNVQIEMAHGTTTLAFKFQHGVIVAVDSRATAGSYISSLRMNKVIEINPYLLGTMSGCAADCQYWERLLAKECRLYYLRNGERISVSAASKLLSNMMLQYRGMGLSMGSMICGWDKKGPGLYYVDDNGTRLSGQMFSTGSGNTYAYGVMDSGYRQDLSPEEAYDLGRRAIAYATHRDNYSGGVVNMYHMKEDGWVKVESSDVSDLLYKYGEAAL
# [5] = molecular target: T5, Proteasome subunit beta type-9 (Homo sapiens, UniProt P28065); assay: Inhibition of LMP2 in human MOLT4 cells by ELISA; type: cell-based
# T5 sequence (P28065 whole entry): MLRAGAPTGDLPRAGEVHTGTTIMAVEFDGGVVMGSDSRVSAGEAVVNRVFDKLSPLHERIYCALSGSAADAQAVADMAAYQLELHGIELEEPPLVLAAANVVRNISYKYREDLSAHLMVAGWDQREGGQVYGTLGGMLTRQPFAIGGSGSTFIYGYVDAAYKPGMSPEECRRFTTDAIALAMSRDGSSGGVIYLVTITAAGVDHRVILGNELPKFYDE
# [6] = molecular target: T6, Proteasome subunit beta type-5 (Mus musculus, UniProt O55234); assay: Inhibition of 20S proteosome beta 5 in mouse A20 cells by ELISA; type: cell-based
# T6 sequence (O55234 whole entry): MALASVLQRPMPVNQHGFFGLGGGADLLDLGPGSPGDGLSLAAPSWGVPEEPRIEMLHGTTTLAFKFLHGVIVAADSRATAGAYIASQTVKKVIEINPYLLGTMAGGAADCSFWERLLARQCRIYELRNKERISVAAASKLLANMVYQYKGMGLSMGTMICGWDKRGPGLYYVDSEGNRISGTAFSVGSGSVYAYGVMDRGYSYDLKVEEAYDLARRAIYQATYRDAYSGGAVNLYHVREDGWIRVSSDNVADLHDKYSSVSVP
# [7] = Solubility of the compound in phosphate buffer at pH 7.2 at 10 mg/ml after 24 hrs by HPLC-UV method; type: physicochemical
# Summary of the method: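 Compound shaken at a target 10 mg/mL in 50 mM potassium phosphate buffer for 24 h at 25 °C, then centrifuged at 15 000 rpm for 15 min. Supernatant diluted 100-fold in DMSO and quantified by HPLC-UV (220/254/280 nm) against a three-level DMSO standard curve, in duplicate.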
# [8] = molecular target: Proteasome subunit beta type-2 (Mus musculus, UniProt Q9R1P3); assay: Inhibition of 20S proteosome beta 2 in mouse A20 cells by ELISA; type: cell-based
# Sequence of Proteasome subunit beta type-2 (Q9R1P3 whole entry): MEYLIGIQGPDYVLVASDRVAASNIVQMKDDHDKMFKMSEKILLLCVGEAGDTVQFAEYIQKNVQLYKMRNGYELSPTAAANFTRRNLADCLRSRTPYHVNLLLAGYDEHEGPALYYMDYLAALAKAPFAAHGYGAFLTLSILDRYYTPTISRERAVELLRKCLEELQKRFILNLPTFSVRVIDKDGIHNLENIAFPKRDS
# [9] = test system: PBMC; assay: Antiinflammatory activity in human PBMC assessed as reduction in LPS-stimulated IL-6 expression at 250 nM preincubated for 1 hr followed by LPS stimulation measured after 24 hrs by ELISA; type: functional, cell-based
# Summary of the method: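 Cryopreserved healthy-donor PBMC in RPMI 1640 with 5% heat-inactivated FBS, 250 000 cells/well. Compound (0.1% DMSO final) for 1 h at 37 °C, 5% CO2, then 4 washes with medium. Stimulated with 1 μg/mL LPS for 24 h; supernatant TNFα, IL-6 and IL-12/23p40 by electrochemiluminescent immunoassay. Mean level relative to DMSO controls, n = 6.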
# [10] = test system: PBMC; assay: Antiinflammatory activity in human PBMC assessed as reduction in anti-CD3/CD28 antibody-stimulated IFN-gamma expression at 250 nM preincubated for 1 hr followed by anti-CD3/CD28 antibody stimulation measured after 24 hrs by ELISA; type: functional, cell-based
# Summary of the method: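 Healthy-donor PBMC, thawed from cryopreservation, 250 000 cells/well in RPMI 1640/5% FBS. Pretreated 1 h at 37 °C with compound alone or combined (0.1% DMSO final), washed 4 times, then stimulated 24 h with anti-CD3 and anti-CD28 antibodies. TNFα and IFNγ in supernatants by electrochemiluminescent ELISA; expressed relative to DMSO-treated controls (n = 6).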
IC50 [1],IC50 [2],IC50 [3],IC50 [4],IC50 [5],IC50 [6],solubility at 24 h [7],IC50 [8],SMILES,Activity [9],Activity [10]
3960 nM,2670 nM,> 25000 nM,374 nM,1850 nM,2650 nM,491 µg/mL,,COc1ccc(C[C@H](NC(=O)[C@@H](C)NC(=O)[C@H]2CC[C@H](O)CC2)C(=O)N[C@@H](CC2=CCCC2)C(=O)[C@@]2(C)CO2)cc1,,
179 nM,688 nM,623 nM,57 nM,131 nM,483 nM,7070 µg/mL,857 nM,COc1ccc([C@@H](O)[C@H](NC(=O)[C@H](C)NC(=O)CN2CCOCC2)C(=O)N[C@@H](CC2=CCCC2)C(=O)[C@@]2(C)CO2)cc1 [ZETOMIPZOMIB],Active,Active
> 25000 nM,486 nM,71 nM,1920 nM,> 25000 nM,378 nM,7 µg/mL,573 nM,Cc1ccc(CC[C@H](NC(=O)[C@H](Cc2ccccc2)NC(=O)[C@H](CC(C)C)NC(=O)CN2CCCCCC2)C(=O)[C@@]2(C)CO2)cc1,inactive,inactive
